Source: ChEMBL document CHEMBL2321789, “Discovery of Indenopyrazoles as a New Class of Hypoxia Inducible Factor (HIF)-1 Inhibitors” (ACS Med Chem Lett, 2013)
Calls of active or inactive are those of the source. No cut-off for these calls is given here.

Key:
[1] = test system: PC-3; test: Cytotoxicity against human PC3 cells after 72 hrs by MTT assay; type: functional, cell-based; details: PC-3, 72 h
Summary of the method: (§1)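 Cells exposed to compound at 0.1–30 μM for 72 h; viability read by MTT assay.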

[2] = test system: HeLa; test: Cytotoxicity against human HeLa cells after 72 hrs by MTT assay; type: functional, cell-based; summary of the method: as §1
[3] = test system: HepG2; test: Cytotoxicity against human HepG2 cells after 72 hrs by MTT assay; type: functional, cell-based; details: HepG2, 72 h; summary of the method: as §1
[4] = test system: HCT-116; test: Cytotoxicity against human HCT116 cells after 72 hrs by MTT assay; type: functional, cell-based; details: HCT-116, 72 h; summary of the method: as §1
[5] = target: T1, Hypoxia-inducible factor 1-alpha (Homo sapiens, UniProt Q16665); test: Inhibition of hypoxia-induced HIF1alpha transcriptional activity in human HeLa cells expressing HRE-Luc after 12 hrs by luciferase reporter gene assay; type: cell-based
Target sequence in this assay (Q16665 whole entry): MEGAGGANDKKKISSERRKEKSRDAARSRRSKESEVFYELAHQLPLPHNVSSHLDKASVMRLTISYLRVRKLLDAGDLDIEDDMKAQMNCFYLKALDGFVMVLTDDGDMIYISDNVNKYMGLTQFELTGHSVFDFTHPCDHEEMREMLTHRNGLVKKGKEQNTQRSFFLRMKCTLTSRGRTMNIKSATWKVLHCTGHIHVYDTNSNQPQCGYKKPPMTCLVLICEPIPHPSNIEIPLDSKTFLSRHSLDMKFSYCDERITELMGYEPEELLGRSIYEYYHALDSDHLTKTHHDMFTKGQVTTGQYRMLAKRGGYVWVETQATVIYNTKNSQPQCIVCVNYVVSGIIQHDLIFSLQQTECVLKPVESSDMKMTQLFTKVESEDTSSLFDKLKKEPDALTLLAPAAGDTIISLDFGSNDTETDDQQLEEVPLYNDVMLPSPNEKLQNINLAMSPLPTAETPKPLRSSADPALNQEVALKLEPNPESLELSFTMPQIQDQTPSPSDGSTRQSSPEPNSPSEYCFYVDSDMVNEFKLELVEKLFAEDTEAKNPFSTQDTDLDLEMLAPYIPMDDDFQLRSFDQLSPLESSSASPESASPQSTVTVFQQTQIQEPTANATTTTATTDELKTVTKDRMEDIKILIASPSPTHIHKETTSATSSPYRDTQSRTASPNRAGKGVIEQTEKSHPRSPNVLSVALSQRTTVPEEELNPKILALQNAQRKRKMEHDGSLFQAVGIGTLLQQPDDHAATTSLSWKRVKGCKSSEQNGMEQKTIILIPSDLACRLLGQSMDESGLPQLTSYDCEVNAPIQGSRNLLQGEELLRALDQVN

[6] = test system: HeLa; details: Homo sapiens, 0.1 to 10 uM
[7] = test system: HeLa; details: Homo sapiens, 1 uM
[8] = test system: HeLa; details: Homo sapiens, 0.001 to 1 uM
[9] = target: T1, Hypoxia-inducible factor 1-alpha; test: Inhibition of hypoxia-induced HIF1alpha transcriptional activity in human HeLa cells expressing HRE-Luc at 30 uM after 12 hrs by luciferase reporter gene assay; type: cell-based
Summary of the method: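 Reporter HeLa cells stably carrying HRE-firefly luciferase plus CMV-renilla luciferase, incubated 12 h with compound under 1% oxygen. Supernatant removed, then dual luciferase assay. Triplicate samples, mean ± SD.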
Target sequence in this assay (Q16665 whole entry, looked up): as the sequence (Q16665 whole entry) above

[10] = test system: HeLa; test: Inhibition of hypoxia-induced HIF1alpha nuclear translocation in human HeLa cells at 30 uM after 4 hrs by immunofluorescence analysis; type: functional, cell-based
Summary of the method: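 Under 1% oxygen, HeLa cells incubated 4 h with compound. HIF-1α localization imaged by immunofluorescence with specific antibody; nuclei stained with DAPI.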

[11] = test system: HeLa; test: Inhibition of hypoxia-induced HIF1alpha accumulation in human HeLa cells at 30 uM after 4 hrs by Western blot analysis; type: functional, cell-based
Summary of the method: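 HeLa cells under hypoxia (1% oxygen) treated with compound for 4 h at a range of concentrations. HIF-1α protein detected by immunoblot with specific antibody, tubulin as internal control.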

Row | SMILES | IC50 [5] [µM] | inhibition [9] [%] | IC50 [1] [µM] | IC50 [2] [µM] | IC50 [3] [µM] | IC50 [4] [µM] | inhibition [6] | inhibition [7] | inhibition [8] | inhibition [10] | inhibition [11]
1 | c1ccc2c(c1)Cc1c-2n[nH]c1Nc1ccc2c(c1)OCCO2 | 0.014 | – | – | – | – | – | – | – | – | – | –
2 | c1ccc2c(c1)Cc1c(Nc3ccc4c(c3)OCCO4)n[nH]c1-2 | – | – | 25.4 | 1.8 | 3.7 | 2.1 | inactive | inactive | inactive | – | –
3 | OCc1ccc(-c2nn(Cc3ccccc3)c3ccccc23)o1 | – | – | > 30 | 29.3 | 2.2 | 2.2 | – | – | – | – | –
4 | c1ccc(Nc2n[nH]c3c2Cc2ccccc2-3)cc1 | – | 0 | > 30 | 17.6 | 24.2 | 17.5 | – | – | – | – | –
5 | COc1cccc2c1Cc1c-2n[nH]c1Nc1ccccc1 | > 30 | 41 | 21.7 | 1.6 | 5.2 | 2.3 | – | – | – | – | –
6 | COc1ccc2c(c1)-c1n[nH]c(Nc3ccccc3)c1C2 | > 30 | 18 | > 30 | 13.4 | 15.4 | 1.5 | – | – | – | – | –
7 | c1ccc(Nc2n[nH]c3c2Cc2cc4c(cc2-3)OCO4)cc1 | – | 28 | 22.3 | 8.5 | 11.2 | 5.2 | – | – | – | – | –
8 | c1ccc(Nc2[nH]nc3c2Cc2cc4c(cc2-3)OCO4)cc1 | > 30 | – | – | – | – | – | – | – | – | – | –

Further lines, with some results ahead:

Row | IC50 [5] [µM] | inhibition [9] [%] | SMILES | IC50 [1] [µM] | IC50 [2] [µM] | IC50 [3] [µM] | IC50 [4] [µM] | inhibition [6] | inhibition [7] | inhibition [8] | inhibition [10] | inhibition [11]
9 | 1.4 | – | COc1ccc(Nc2n[nH]c3c2Cc2ccccc2-3)cc1 | 28.8 | 2.6 | 9.1 | 3.1 | – | – | – | – | –
10 | > 30 | 3 | COc1cccc2c1-c1[nH]nc(Nc3ccccc3)c1C2 | 3.2 | 0.57 | 0.75 | 0.57 | – | – | – | – | –
11 | > 30 | 28 | COc1ccc2c(c1)Cc1c-2n[nH]c1Nc1ccccc1 | < 0.1 | < 0.1 | < 0.1 | < 0.1 | – | – | – | – | –
12 | > 30 | 0 | COc1cc2c(cc1OC)-c1n[nH]c(Nc3ccccc3)c1C2 | 0.72 | < 0.1 | 0.24 | < 0.1 | – | – | – | – | –
13 | 0.034 | – | COc1cccc2c1Cc1c(Nc3ccc4c(c3)OCCO4)n[nH]c1-2 | 6.9 | 2.1 | 7 | 5.9 | – | – | – | – | –
14 | > 30 | – | c1ccc(Nc2[nH]nc3c2Cc2ccccc2-3)cc1 | – | – | – | – | – | – | – | – | –
15 | 6.1 | – | COc1cccc(Nc2n[nH]c3c2Cc2ccccc2-3)c1 | > 30 | 2.9 | 6.8 | 2.2 | – | – | – | – | –
16 | 3.2 | – | COc1ccc(Nc2n[nH]c3c2Cc2ccccc2-3)cc1OC | > 30 | 1.8 | 3.8 | 0.73 | – | – | – | – | –
17 | 0.214 | – | Nc1ccc(NC(=O)Nc2cccc3c2C(=O)c2c-3n[nH]c2-c2ccc3c(c2)OCO3)cc1 | – | – | – | – | – | – | – | – | –
18 | 0.27 | – | c1ccc2c(c1)Cc1c-2n[nH]c1Nc1ccc2c(c1)OCO2 | 23.7 | 5.8 | 12.7 | 6.9 | – | – | – | – | –
19 | 21 | – | COC(=O)c1ccc(O)c(NC(=O)COc2ccc(C34CC5CC(CC(C5)C3)C4)cc2)c1 | > 30 | > 30 | > 30 | > 30 | – | – | – | Active | Active
